Consider 4 compounds from publication PMC10246574 (International Journal of Nanomedicine, 2023).

Converted amounts (≈) assume the structure as drawn.

Data set [1] relates to chorio-allantoic membrane of fertilized hen's eggs. The data set is described as follows: Hen's egg chorio-allantoic membrane. To be noted: for irritation score (IS): 30 µL applied, observed 300 s; for irritation category: from IS. The method in brief:
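Fertilized hen's eggs (7–10 days) incubated at 37.5 ± 0.5 °C and 62.5 ± 7.5% humidity with rotation. Shell over the air cell opened, membrane moistened with saline and removed. 30 µL sample applied to the CAM. First hemorrhage, vascular lysis and coagulation timed over 300 s; IS = [(301−h)×5]/300 + [(301−l)×7]/300 + [(301−c)×9]/300. CAM also imaged at 0, 5 and 60 min. Controls: 1% w/v SLS and normal saline.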

Data set [2] can be described thus: Cytotoxicity by MTT assay in HaCaT cells. It is filed as cell-based. To be noted: human, HaCaT cells (immortalized epidermal keratinocytes). The procedure, abridged:
(§1)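 Thawed cells grown in DMEM with 10% v/v fetal calf serum, 1 mM L-glutamine, penicillin and streptomycin at 37 °C, 5% CO2. Seeded at 3 × 10^5 (HaCaT) or 3.5 × 10^5 (Hs68) cells/well for 24 h. Treated with oil at 0–100 µg/mL for 48 h. MTT (5 mg/mL solution) added for 4 h; formazan dissolved in DMSO; A578 and A630.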

The nature of data set [3]: Cytotoxicity by MTT assay in Hs68 cells. It is filed as cell-based. To be noted: human, Hs68 cells (foreskin fibroblasts). The method in brief:
as §1

In data set [4] the test system is human skin. To be noted: daily application under occlusive patch, human volunteers; cited from earlier work.
Data set [5] deals with rabbit skin. To be noted: rabbits, ref Acid (1987) [48], cited from earlier work.

Take `CCCCCCCCCCCCOS(=O)(=O)[O-].[Na+]` [SLS, sodium lauryl sulphate]: in data set [1], the “irritation score (IS)” value amounted to 12.5 ± 0.3 and the irritation category result was “severe irritation”.
In data set [2], `CCCCCCCCCCCCCCCC(=O)O` [palmitic acid] came in with a concentration for an effect of 20% (IC20) at 48 h of 100 µg/mL (≈ 390 µM) and a viability at 48 h, 100 µg/mL of 75.9 ± 3.5%. In data set [3], this compound showed an IC20 at 48 h of over 100 µg/mL and a viability at 48 h, 100 µg/mL of over 90%. Besides, in data set [1], the “irritation score (IS)” value was determined as 0.0 ± 0.0 and the irritation category entry is on record as “no irritant effect”. In addition, in data set [1] (60 min), the “irritation signs on CAM after 60 min of exposure” value is “vascular lysis was detected”. Further, the “irritation of human skin” value in data set [4] is “not found to be irritating”.
Take `CCCCC/C=C\C/C=C\CCCCCCCC(=O)O` [linoleic acid]: in data set [2], it took 100 µg/mL (≈ 357 µM) to reach the 20% level (IC20 at 48 h) and the viability at 48 h, 100 µg/mL came to 73.8 ± 5.8%. In addition, in data set [3], the IC20 at 48 h is over 100 µg/mL and the viability at 48 h, 100 µg/mL is over 90%. In addition, in data set [1], the “irritation score (IS)” value was determined as 0.0 ± 0.0 and the irritation category entry is recorded as “no irritant effect”. Further, the “irritation of human skin” value in data set [4] is “found to produce irritation”.
In data set [2], `CCCCCCCC/C=C\CCCCCCCC(=O)O` [oleic acid] showed an IC20 at 48 h of 100 µg/mL (≈ 354 µM) and a viability at 48 h, 100 µg/mL of 82.2 ± 6.1%. In data set [3], this compound showed a 20% effect concentration (IC20) at 48 h of over 100 µg/mL and a viability at 48 h, 100 µg/mL of over 90%. In addition, in data set [1], the “irritation score (IS)” value is on record as 0.0 ± 0.0 and the irritation category entry is on record as “no irritant effect”. For the same compound, the “primary irritation index (PII)” value in data set [5] (single insult occlusive patch test) is reported as 0.5. Further, in data set [5] (oleic acid after 24 h, palmitic acid after 2–24 h), the erythema result was “moderate erythema”. In addition, the “irritation of human skin” value in data set [4] was “not found to be irritating”.
